The term IC50 denotes the concentration needed to halve the response being measured. Lower therefore signals higher potency. Usually Ki stands for a dissociation constant, usually derived from enzyme kinetics or from competition with a known ligand. As usually defined, the half-life is the time in which the quantity being followed falls by half.

Peptide text beside a SMILES is read from it. * marks the point of attachment. X1 = N=C(N)NC/C=C/CN*

Experimental findings from ChEMBL document CHEMBL3112425, “Design, synthesis, and structure-activity relationship studies of a potent PACE4 inhibitor” (J Med Chem, 2014) are described below.

One data set relates to PC-3. As to the kind of experiment: Cytotoxicity against human PC3 cells after 72 hrs by MTT assay. It is filed as functional, cell-based. The note with it: PC-3, 72 h. In short, it runs like this: (§1)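 Prostate cancer cells were kept in RPMI 1640 at 37 °C, 5% CO2, with 5% FBS for DU145 and 10% FBS for LNCaP and PC3. After 24 h, medium was changed and peptides added at various concentrations, up to 350 μM. Viability was read by MTT after 72 h treatment. IC50 from dose–response curves, triplicate, mean ± SEM.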
A general note: Formazan colour is commonly taken as a measure of viable cells.

For data set [1], the target named is T1, Proprotein convertase subtilisin/kexin type 7 (Homo sapiens, UniProt Q16549).
T1 sequence (Q16549 whole entry): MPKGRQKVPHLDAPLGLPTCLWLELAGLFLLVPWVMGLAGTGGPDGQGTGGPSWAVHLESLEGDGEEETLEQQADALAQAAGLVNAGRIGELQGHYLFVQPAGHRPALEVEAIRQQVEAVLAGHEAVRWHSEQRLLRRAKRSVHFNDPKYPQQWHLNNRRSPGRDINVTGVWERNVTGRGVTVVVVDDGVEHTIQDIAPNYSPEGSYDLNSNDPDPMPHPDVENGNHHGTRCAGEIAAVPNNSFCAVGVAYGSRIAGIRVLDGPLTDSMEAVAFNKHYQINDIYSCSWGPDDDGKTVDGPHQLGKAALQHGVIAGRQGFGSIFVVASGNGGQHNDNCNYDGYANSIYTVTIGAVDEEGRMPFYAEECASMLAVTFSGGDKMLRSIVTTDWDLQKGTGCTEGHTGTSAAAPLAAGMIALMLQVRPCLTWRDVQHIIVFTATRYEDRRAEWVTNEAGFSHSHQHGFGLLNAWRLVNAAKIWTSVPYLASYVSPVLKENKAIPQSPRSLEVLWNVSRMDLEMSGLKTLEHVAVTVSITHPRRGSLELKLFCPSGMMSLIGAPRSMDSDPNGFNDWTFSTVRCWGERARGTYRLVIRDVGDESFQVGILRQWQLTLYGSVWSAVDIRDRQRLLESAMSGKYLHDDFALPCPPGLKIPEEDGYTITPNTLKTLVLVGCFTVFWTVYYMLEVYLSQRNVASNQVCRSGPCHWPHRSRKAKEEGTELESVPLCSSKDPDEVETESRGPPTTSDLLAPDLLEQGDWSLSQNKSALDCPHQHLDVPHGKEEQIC
As to the kind of experiment: Inhibition of human PC7 expressed in drosophila schneider 2 cells using pyroGlu-Arg-Thr-Lys-Arg-AMC as substrate after 1 hr. A digest of the protocol:
(§2)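 Human enzymes were expressed in Drosophila S2 cells and purified. Fluorogenic pyroGlu-RTKR-AMC was used at fixed concentration with varied inhibitor, 37 °C over 1 h. Buffers: furin, 100 mM Hepes pH 7.5, 1 mM CaCl2, 1 mM β-mercaptoethanol, 1.8 mg/mL BSA; PACE4 and PC7, 20 mM Bis-Tris pH 6.5, 1 mM CaCl2, 1.8 mg/mL BSA; PC2, same buffer at pH 5.7. Ki from IC50 (Cheng–Prusoff), or apparent Ki (Morrison) for tight binders. Triplicate, mean ± SD.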

Data set [2] in a line: Acute toxicity in human DU145 cells assessed as cell death/lysis at 100 uM after 4 hrs by LDH assay. It is filed as cell-based, DU-145. The note with it: read-out: INH. A digest of the protocol: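 DU145 cells (RPMI 1640, 5% FBS, 37 °C, 5% CO2) plated; 24 h later peptides added at 100 μM. After 4 h, release of lactate dehydrogenase into the medium was quantified enzymatically with a commercial LDH cytotoxicity kit as the measure of acute membrane damage/lysis.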

The target of the next data set is Furin (Homo sapiens, UniProt P09958). As to the kind of experiment: Inhibition of human recombinant furin expressed in drosophila schneider 2 cells using pyroGlu-Arg-Thr-Lys-Arg-AMC as substrate after 1 hr. In short, it runs like this:
as §2

A further data set relates to LNCaP. Put plainly: Cytotoxicity against human LNCAP cells after 72 hrs by MTT assay. It is filed as functional, cell-based. A digest of the protocol: as §1
The next data set has as its system Plasma. As to the kind of experiment: Drug degradation in CD-1 mouse plasma at 0.5 ug/uL after 30 mins by MALDI-TOF MS analysis. It is filed as ADME, cell-free. The note with it: 0.5 h. A digest of the protocol: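 For fragment mapping, 100 μg peptide was incubated in murine plasma at 37 °C. At each time point, plasma samples were quenched with 3% TFA. Proteins were precipitated with 2 volumes acetonitrile and centrifuged at 17 000g. Supernatants were analyzed by MALDI-TOF MS for C-terminally truncated fragments.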

The next data set has as its system DU-145. As to the kind of experiment: Cytotoxicity against human DU145 cells after 72 hrs by MTT assay. The note with it: DU-145, 72 h. It is filed as functional, cell-based. A digest of the protocol:
as §1

The target in data set [3] is T2, Neuroendocrine convertase 2 (Homo sapiens, UniProt P16519).
T2 sequence (P16519 whole entry): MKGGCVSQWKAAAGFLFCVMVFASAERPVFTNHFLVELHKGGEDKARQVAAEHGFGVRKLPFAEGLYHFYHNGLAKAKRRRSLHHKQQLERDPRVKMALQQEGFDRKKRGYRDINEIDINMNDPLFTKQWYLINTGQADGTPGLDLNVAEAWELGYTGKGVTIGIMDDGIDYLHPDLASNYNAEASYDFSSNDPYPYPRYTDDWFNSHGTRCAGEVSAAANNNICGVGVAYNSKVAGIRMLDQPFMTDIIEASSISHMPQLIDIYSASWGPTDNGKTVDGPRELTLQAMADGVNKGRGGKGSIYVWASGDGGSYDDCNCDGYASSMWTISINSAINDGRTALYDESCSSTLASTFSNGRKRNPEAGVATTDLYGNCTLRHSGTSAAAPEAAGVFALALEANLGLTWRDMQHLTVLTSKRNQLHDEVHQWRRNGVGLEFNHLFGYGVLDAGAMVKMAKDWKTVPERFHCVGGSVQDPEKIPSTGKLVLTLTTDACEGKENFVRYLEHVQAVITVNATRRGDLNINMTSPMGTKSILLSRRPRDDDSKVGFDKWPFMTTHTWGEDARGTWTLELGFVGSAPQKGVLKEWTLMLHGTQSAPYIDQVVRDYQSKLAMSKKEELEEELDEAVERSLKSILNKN
As to the kind of experiment: Inhibition of human PC2 expressed in drosophila schneider 2 cells using pyroGlu-Arg-Thr-Lys-Arg-AMC as substrate after 1 hr. A digest of the protocol: as §2

The nature of data set [4]: Half life in CD-1 mouse plasma at 0.5 ug/uL by RP-HPLC analysis. It is filed as ADME, cell-free. In short, it runs like this: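 Peptides at 0.5 μg/μL were incubated at 37 °C in heparinized plasma pooled from mixed-sex CD1 mice. At each time point the reaction was stopped with 1 M guanidinium-HCl, then acetonitrile, and proteins were spun out. Supernatant peptide AUC (RP-HPLC) was compared with non-incubated samples. Half-life came from a one-phase decay fit. Run ≥3 times, duplicate per time point.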

Chain of Furin (P09958 whole entry): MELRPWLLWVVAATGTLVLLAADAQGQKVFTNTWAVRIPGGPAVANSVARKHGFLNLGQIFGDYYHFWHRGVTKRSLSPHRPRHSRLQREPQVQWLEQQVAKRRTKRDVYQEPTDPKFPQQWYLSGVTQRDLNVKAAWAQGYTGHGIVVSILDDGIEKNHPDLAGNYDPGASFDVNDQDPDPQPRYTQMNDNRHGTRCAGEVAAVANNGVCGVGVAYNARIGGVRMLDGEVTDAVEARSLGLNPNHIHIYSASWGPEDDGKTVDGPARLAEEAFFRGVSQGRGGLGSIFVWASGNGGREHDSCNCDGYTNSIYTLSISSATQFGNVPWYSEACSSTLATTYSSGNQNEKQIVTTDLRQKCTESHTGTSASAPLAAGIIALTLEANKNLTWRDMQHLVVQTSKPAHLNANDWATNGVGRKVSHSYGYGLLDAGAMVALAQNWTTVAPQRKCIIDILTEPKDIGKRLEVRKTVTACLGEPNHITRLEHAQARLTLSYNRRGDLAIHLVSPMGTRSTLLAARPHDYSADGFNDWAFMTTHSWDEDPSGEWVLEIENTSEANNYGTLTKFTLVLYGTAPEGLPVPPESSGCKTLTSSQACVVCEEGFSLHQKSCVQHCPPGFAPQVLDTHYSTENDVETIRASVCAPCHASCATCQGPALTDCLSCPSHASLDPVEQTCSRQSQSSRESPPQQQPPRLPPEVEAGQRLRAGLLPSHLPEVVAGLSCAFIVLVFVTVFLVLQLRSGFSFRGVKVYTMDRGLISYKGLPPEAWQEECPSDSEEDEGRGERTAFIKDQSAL

Consider `CC(=O)N[C@@H](CC(C)C)C(=O)N[C@@H](CC(C)C)C(=O)N[C@@H](CC(C)C)C(=O)N[C@@H](CC(C)C)C(=O)N[C@@H](CCCNC(=N)N)C(=O)N[C@H](C(=O)N[C@@H](CCCCN)C(=O)NC/C=C/CNC(=N)N)C(C)C` (Ac-LLLLRVK-X1), for which the results for the IC50 in the data set on PC-3, with LNCaP and in the data set on DU-145 were 200 µM, 70 µM and 90 µM, respectively. Moreover, the inhibition constant (Ki) in data set [1] is 0.072 µM; on Furin, 0.027 µM; in data set [3], 0.0017 µM. Also, the cytotoxicity at 4 h, 100 µM in data set [2] is < 5%. In addition, the Stability result in the data set on Plasma was “Unstable”. Further, the half-life at 0.5 ug/uL in data set [4] was 7.2 h.
